{"source": "ChEMBL document CHEMBL2062375", "about": "“Discovery of an orally efficacious inhibitor of anaplastic lymphoma kinase” (J Med Chem, 2012)", "key": {"KARPAS-299": {"test_system": "KARPAS-299", "assay": "Antitumor activity against human KARPAS299 cells expressing NPM-ALK xenografted in SCID mouse assessed as tumor regression at 30 mg/kg, po bid for 12 days", "assay_type": "functional, organism-based", "set-up": "dose 30 mg/kg", "procedure,_shortened": "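Female SCID/beige mice, 6–8 weeks old, implanted sc in the left flank with exponentially growing Karpas-299 cells. At about 600 mm³ tumours, mice were randomized (8–10/group) and given PEG400 vehicle or compound orally b.i.d., 100 μL, for 12 days. Tumour volume (0.5236LW(L+W)/2) and body weight were recorded every 2–3 days; Mann–Whitney test. Plasma and tumour levels were measured by LC-MS/MS 2 h after the final dose, mean ± SEM.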"}, "[1]": {"target": "Mitogen-activated protein kinase 8 (Homo sapiens, UniProt P45983)", "sequence (P45983 whole entry)": "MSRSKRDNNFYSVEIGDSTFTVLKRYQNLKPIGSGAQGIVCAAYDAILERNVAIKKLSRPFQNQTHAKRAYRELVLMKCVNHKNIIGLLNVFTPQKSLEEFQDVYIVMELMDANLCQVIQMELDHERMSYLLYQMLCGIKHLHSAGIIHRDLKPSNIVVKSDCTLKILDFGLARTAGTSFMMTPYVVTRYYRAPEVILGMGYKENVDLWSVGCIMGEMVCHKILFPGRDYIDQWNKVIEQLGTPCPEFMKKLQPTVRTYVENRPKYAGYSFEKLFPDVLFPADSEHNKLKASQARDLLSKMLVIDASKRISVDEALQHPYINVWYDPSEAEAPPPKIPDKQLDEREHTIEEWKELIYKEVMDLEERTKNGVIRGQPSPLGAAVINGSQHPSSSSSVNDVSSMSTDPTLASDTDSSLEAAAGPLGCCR", "assay": "Inhibition of human JNK1alpha1", "procedure,_shortened": "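Millipore KinaseProfiler activity assays on a 259-kinase panel; kinases inhibited by ≥90% at 1 μM then taken to full IC50 determination.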"}, "[2]": {"assay": "Cmax in SCID mouse at 10 mg/kg, po", "assay_type": "ADME, organism-based", "set-up": "dose 10 mg/kg, route oral", "details": "in vivo", "procedure,_shortened": "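Mouse PK. IV via the lateral tail vein in 3% DMSO/30% Solutol/67% PBS, or oral gavage in 100% PEG400, 100 μL dose volume, after an overnight fast. Trunk blood was taken from three mice per time point over 6 h. Plasma was acetonitrile-precipitated and analysed by LC-MS/MS. Parameters were derived noncompartmentally.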"}, "[3]": {"assay": "Half life in Sprague-Dawley rat at 10 mg/kg, po", "assay_type": "ADME, organism-based", "set-up": "dose 10 mg/kg, route oral", "details": "in vivo", "procedure,_shortened": "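Rat PK. IV via the lateral tail vein, 1 mL/kg in 3% DMSO/30% Solutol/67% PBS, or oral gavage at 5 mL/kg in 40% HPβCD, after an overnight fast. Serial tail-vein blood was taken into heparin over 6 h. Plasma was acetonitrile-precipitated and analysed by LC-MS/MS. Parameters were noncompartmental, n = 3, mean ± SEM.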"}, "[4]": {"assay": "Plasma concentration in SCID mouse xenografted with human KARPAS299 cells expressing NPM-ALK at 30 mg/kg, po after 6 hrs by LC-MS/MS analysis", "assay_type": "ADME, organism-based, KARPAS-299", "set-up": "dose 30 mg/kg, route oral", "procedure,_shortened": "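Pharmacodynamic study: SCID mice bearing subcutaneous Karpas-299 xenografts given single 30 mg/kg oral dose; plasma drug levels measured by LCMS/MS, reported as mean ± SEM.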"}, "[5]": {"assay": "Tmax in CD-1 mouse at 10 mg/kg, po", "assay_type": "ADME, organism-based", "set-up": "dose 10 mg/kg, route oral", "details": "in vivo", "procedure,_shortened": "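Mouse oral PK: overnight fast, gavage of 100 μL in 100% PEG400; trunk blood from three mice per time point over 6 h; plasma acetonitrile-precipitated and analysed by LCMS/MS, noncompartmental parameters.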"}, "[6]": {"target": "NUAK family SNF1-like kinase 1 (Homo sapiens, UniProt O60285)", "sequence (O60285 whole entry)": "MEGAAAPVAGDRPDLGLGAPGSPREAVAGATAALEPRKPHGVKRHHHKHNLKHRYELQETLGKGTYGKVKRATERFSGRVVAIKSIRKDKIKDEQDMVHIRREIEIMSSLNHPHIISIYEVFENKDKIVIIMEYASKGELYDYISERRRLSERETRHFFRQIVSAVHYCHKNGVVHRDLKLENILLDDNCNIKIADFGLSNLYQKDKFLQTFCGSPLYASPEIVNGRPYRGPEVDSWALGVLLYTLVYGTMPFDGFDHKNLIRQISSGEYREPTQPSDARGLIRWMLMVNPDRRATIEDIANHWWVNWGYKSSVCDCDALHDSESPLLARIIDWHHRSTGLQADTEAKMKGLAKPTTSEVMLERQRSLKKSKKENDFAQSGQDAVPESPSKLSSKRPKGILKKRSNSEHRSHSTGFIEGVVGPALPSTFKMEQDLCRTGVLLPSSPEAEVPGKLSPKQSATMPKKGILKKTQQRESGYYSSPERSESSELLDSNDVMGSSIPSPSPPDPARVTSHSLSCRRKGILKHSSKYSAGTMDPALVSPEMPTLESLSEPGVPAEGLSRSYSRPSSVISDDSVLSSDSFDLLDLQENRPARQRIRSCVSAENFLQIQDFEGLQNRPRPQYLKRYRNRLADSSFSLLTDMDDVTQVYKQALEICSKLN", "assay": "Inhibition of human ARK5"}, "[7]": {"assay": "Plasma clearance in Beagle dog at 1 mg/kg, iv", "assay_type": "ADME, organism-based, Canis lupus familiaris", "set-up": "dose 1 mg/kg, route intravenous", "procedure,_shortened": "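IV PK: rats via lateral tail vein (1 mL/kg; 3% DMSO/30% Solutol/67% PBS), serial tail-vein blood over 6 h. Dogs and monkeys via saphenous vein (0.5 mL/kg in 40% HPβCD), femoral-vein blood over 24 h. Acetonitrile protein precipitation, LCMS/MS; noncompartmental parameters from individual animals, n = 3, mean ± SEM.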"}, "[8]": {"assay": "Drug level in SCID mouse tumor xenografted with human KARPAS299 cells expressing NPM-ALK at 30 mg/kg, po after 2 hrs by LC-MS/MS analysis", "assay_type": "ADME, organism-based, Neoplasm, KARPAS-299", "set-up": "dose 30 mg/kg, route oral", "details": "read-out: Drug uptake"}, "NB1643": {"test_system": "NB1643", "assay": "Antitumor activity against human NB1643 cells expressing ALK mutant F1174L assessed as growth inhibition administered as po bid", "assay_type": "functional, organism-based"}}, "note": "The source made the active and inactive calls. The rule behind the calls is not given here."}
{"compound": "COc1c(Nc2ncc(Cl)c(N[C@H]3[C@@H](C(N)=O)[C@@H]4C=C[C@H]3C4)n2)ccc2c1CC[C@@H](N1CCOCC1)CC2", "values": [{"measurement": "Activity", "setting": "KARPAS-299", "result": "Active"}, {"measurement": "IC50", "setting": "[1]", "result": 112, "unit": "nM"}, {"measurement": "Cmax", "setting": "[2]", "result": 2750, "unit": "ng/mL"}, {"measurement": "half-life", "setting": "[3]", "result": 6.2, "unit": "h"}, {"measurement": "concentration at 6 h", "setting": "[4]", "result": 3840, "unit": "ng/mL"}, {"measurement": "Tmax", "setting": "[5]", "result": 0.25, "unit": "h"}, {"measurement": "IC50", "setting": "[6]", "result": 26, "unit": "nM"}, {"measurement": "clearance", "setting": "[7]", "result": 40, "unit": "mL/min/kg"}, {"measurement": "concentration at 2 h", "setting": "[8]", "result": 2630, "unit": "ng/g"}, {"measurement": "growth inhibition (GI)", "setting": "NB1643", "result": "Active"}]}
